The whole screen tested about 190,000 compounds, of which about 1,800 (0.95%) were called active. This is one part of a sample in which actives are shown more often than they occur.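 How the source made its calls: active means activation above the screen-wide mean of compound activation plus 3 SD (cut at about 130% in these data); inactive means the rest.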

This assay in a line: IL-6 driven STAT3 reporter potentiators, primary screen, U3A cells, luciferase, luminescence, MLSCN library (AID 871).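 Further: 0% = background luminescence of wells with medium and substrate only.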 The following applies: IL-6 STAT3-luciferase reporter, at 5.6 µM, hits give high values, 100% = signal with IL-6 EC80 alone. A digest of the protocol: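 Material: STAT1-lacking human U3A cells, STAT3 luciferase reporter | Benchmarks: IL-6-only wells as 100% reference | Probe or stimulus: IL-6 (33 ng/mL) | Timing: Compound 1 h, then IL-6 6 h at 37 °C | Detection: Luminescence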
Turning to `CC(=O)c1ccc(NC(=O)C(C)N(C)CC(=O)Nc2ccccc2Cl)cc1` (stereo unspecified), the activation (% of control) is 96.3% (inactive).

As for `COCCN(C(=O)c1ccccc1F)c1c(N)n(Cc2ccccc2)c(=O)[nH]c1=O`, the activation (% of control) is 89.7% (inactive). With `CCC(=O)N(Cc1ccccc1)c1ccccn1`, the activation (% of control) was 101% (inactive). For `Cc1ccc(-n2c(SCC(=O)Nc3ncc(Cl)cc3Cl)nc3ccccc32)cc1` the value was 98% (inactive); for `Cc1ccc(OCc2nnc(SC3CCc4ccccc4C3=O)n2C)cc1` (stereo unspecified), 144% (active); for `COc1ccc(/C=N/n2c(C)cc(C)cc2=O)cc1`, 83.5% (inactive). For `COc1cccc(-c2nn(C)c3sc(C(=O)N4CCN(c5ccccc5)CC4)cc23)c1` the value was 103% (inactive). For `CCOC(=O)C1CCN(c2ncnc3c2oc2ccc(Br)cc23)CC1` the value was 141% (active); for `Cc1ccc(O)c(CNc2nc3ccccc3n2C)c1`, 102% (inactive). With `Cc1ccc2nsnc2c1NC(=O)c1ccccc1[N+](=O)[O-]`, the activation (% of control) was 99.5% (inactive). The same measure for `Cc1ccc(Cn2c(C)nc3c(c2=O)c2nc4ccccc4nc2n3Cc2ccco2)cc1`: 107% (inactive); for `Fc1ccc2nc(-c3ccccc3)nc(SCc3nnc(-c4ccccc4)o3)c2c1`: 141% (active); for `COCCn1c(C)cc(C2=NNC(=Nc3ccc(F)cc3)SC2)c1C`: 133% (active). The same measure for `C=CCn1c(-c2ccccc2OCC)n[nH]c1=S`: 158% (active). The same measure for `COc1ccc(-c2c3c(=O)n(C)c(=O)n(C)c3cn2NC(C)=O)cc1`: 109% (inactive); for `CCC(C)NC(=O)CN(C1CCCCC1)S(C)(=O)=O` (stereo unspecified): 105% (inactive).

In the case of `C=C(C)Cn1c(SCC(=O)NCc2ccco2)nc2sc3c(c2c1=O)CCC3`, the activation (% of control) was 104% (inactive). Regarding `COC(=O)Cc1c(O)ccn(Cc2cccc(C(F)(F)F)c2)c1=O`, the activation (% of control) is 99.8% (inactive). The same measure for `CSc1nc(N(C)NC(=O)c2cccc(C)c2)c2ccccc2n1`: 139% (active); for `Cc1c(CCO)c(=O)n(-c2ccccc2)n1S(=O)(=O)c1ccc(F)cc1`: 100% (inactive); for `O=C(CCc1ccc(S(=O)(=O)N2CCOCC2)cc1)Nc1ccc2ccccc2c1`: 104% (inactive).

Regarding `CCN(CCn1cccn1)C(=O)CC1C(=O)NCCN1Cc1cccc(OC)c1OC` (stereo unspecified), the activation (% of control) was 106% (inactive).

Take `COc1ccc([N+](=O)[O-])cc1C1NN=C(c2cccc3ccccc23)S1` (stereo unspecified): the activation (% of control) was 139% (active). The same measure for `O=C(c1ccc(-c2ccccc2)cc1)C1CCCN(C(=O)c2cncs2)C1` (stereo unspecified): 98.2% (inactive); for `O=C1NC2(CCCCCC2)C(=O)N1CCS(=O)(=O)Oc1ccccc1`: 104% (inactive). For `Cc1cc(Cl)ccc1NC(=S)NCCCN1CCCC1=O` the value was 98.6% (inactive); for `CC(C(=O)O)n1cnc2sc3c(c2c1=O)CCCC3` (stereo unspecified), 102% (inactive); for `COc1ccc(Cc2nnc(NC(=O)c3cc(OC)c(OC)c(OC)c3)s2)cc1OC`, 91.5% (inactive). For `COc1ccc(CCNC(=O)COC(=O)Cc2cc(OC)c(OC)c(OC)c2)cc1` the value was 111% (inactive). As for `COc1cc(/C=C/C(=O)OCC(=O)NC(=O)NCc2ccccc2)ccc1OCC#N`, the activation (% of control) was 95.5% (inactive). For `CCCCCC1CCC(c2nnc(SCC(C)=O)o2)CC1` (stereo unspecified) the value was 101% (inactive); for `Cc1cccc(C2c3[nH]c4ccccc4c3CCN2C(=O)c2cc(-c3cccn3C)n[nH]2)n1` (stereo unspecified), 134% (active). On to `O=C(COC(=O)c1ccccn1)Nc1cccc2ccccc12`, for which the activation (% of control) is 94.8% (inactive). Turning to `O=[N+]([O-])c1ccccc1Nc1ccc(O)cc1`, the activation (% of control) was 104% (inactive).

As to `O=C(CCNC(=O)c1ccc([N+](=O)[O-])cc1)Nc1ccccc1N1CCOCC1`, the activation (% of control) is 104% (inactive).

Consider `c1ccc(-c2nnc(SCc3nc4ccccc4[nH]3)o2)cc1`, for which the activation (% of control) is 109% (inactive).

On to `CC1(C)C=C2[C@H]3CC[C@@H]4[C@@]5(C)CCC(=O)C(C)(C)[C@@H]5CC[C@@]4(C)[C@]3(C)CC[C@@]2(C(=O)O)CC1`, for which the activation (% of control) was 99.9% (inactive). For `CCOC(=O)N1CCN(C(=O)c2cc3c(-c4ccc(Cl)cc4)nn(C)c3s2)CC1` the value was 107% (inactive); for `Cn1nc(-c2ccc(Cl)cc2)c2cc(C(=O)NCc3ccco3)sc21`, 158% (active); for `COc1cccc(C2c3[nH]c4ccccc4c3CCN2Cc2cccc(C)n2)c1` (stereo unspecified), 126% (inactive). The same measure for `O=C1NC(c2ccccc2)=NC1(Nc1ccccn1)C(F)(F)F` (stereo unspecified): 100% (inactive); for `CCc1c(C)nc2c(OC)cccc2c1Cl`: 101% (inactive). The same measure for `Cc1nn(CC2CC2)c(=O)n1N(C)c1ncc(C(F)(F)F)cc1Cl`: 99.4% (inactive); for `Cc1ccc(NC(=O)c2cc([N+](=O)[O-])ccc2Cl)c(O)c1`: 138% (active).

With `COc1ccccc1NC(=O)CCCc1c[nH]c2ccccc12`, the activation (% of control) is 88.8% (inactive). For `O=C(CCc1nnc(CCCCc2ccccc2)o1)NC(c1cccnc1)C(F)(F)F` (stereo unspecified), the activation (% of control) was 104% (inactive). The same measure for `O=C(/C=C/c1ccccc1[N+](=O)[O-])NCC1CCCO1` (stereo unspecified): 97.5% (inactive); for `Cc1ccc(-c2cc(C(=O)Nc3nn[nH]n3)c3ccccc3n2)c(C)c1`: 140% (active). For `Cc1ccc(Cl)cc1NC(=S)N(CCN(C)C)Cc1cccs1` the value was 96.1% (inactive); for `Cc1cccc(OP(=O)(Nc2c(C)n(C)n(-c3ccccc3)c2=O)Oc2cccc(C)c2)c1`, 98.3% (inactive). Turning to `CCOC(=O)CN(C)Cc1c[nH]c2ccccc12`, the activation (% of control) was 137% (active). The same measure for `Cc1cccc(NC(=S)Nc2ccc(Cl)c(Cl)c2)c1`: 92.4% (inactive); for `O=C(CSc1nc2ccccc2[nH]1)N/N=C/C=C\c1ccccc1[N+](=O)[O-]`: 96.6% (inactive).

On to `Cn1cccc1-c1nc2ccccc2n1C`, for which the activation (% of control) was 89.2% (inactive).

Consider `CCC(C)C(=O)Nc1cc([N+](=O)[O-])ccc1Cl` (stereo unspecified), for which the activation (% of control) is 103% (inactive).

On to `CC(=O)NCCC(=O)Nc1cc(S(=O)(=O)N2CCOCC2)ccc1N1CCOCC1`, for which the activation (% of control) is 105% (inactive). For `CCNCc1cc2cc(C)ccc2[nH]c1=O` the value was 139% (active); for `CC(C)(C)C(=O)CN1C2=NCCN2c2ccccc21`, 96.1% (inactive); for `COc1ccc(NC(=O)CC2C(=O)OCC3CCCCN32)cc1Cl` (stereo unspecified), 102% (inactive). Consider `O=C(CN1CCc2ccccc21)NC(c1ccccc1)c1ccccc1`, for which the activation (% of control) is 103% (inactive). The same measure for `CN(NC(=O)c1ccccc1)c1nc2ccccc2nc1C(F)(F)F`: 96% (inactive).

For `CC(C)OCCCNc1ncnc2c1[nH]c1ccc(F)cc12`, the activation (% of control) was 36.3% (inactive). The same measure for `O=C(Nc1ccncc1)c1cc(-c2ccccn2)nc2ccc(Br)cc12`: 111% (inactive); for `CSc1ccc(CN(C)CC(=O)NCc2ccc(F)cc2)cc1`: 106% (inactive). The same measure for `CSCCC(NC(=O)c1ccco1)C(=O)OCC(=O)Nc1ncc(Cl)c(C)c1Cl` (stereo unspecified): 145% (active); for `Cc1scc(C(=O)NNC(=S)NCC(C)C)c1C`: 97.6% (inactive). The same measure for `O=C(c1ccccc1)N1CCN(c2ccc([N+](=O)[O-])c(NCc3ccco3)c2)CC1`: 107% (inactive); for `O=C(COC(=O)c1ccncc1)c1ccccc1`: 97.1% (inactive); for `CCOC(=O)c1ccccc1NC(=S)N1CCC(C(N)=O)CC1`: 98.2% (inactive).

For the molecule `CSc1ncnc2sc(C)c(C)c12`, the activation (% of control) was 91.1% (inactive). For `O=C(Cc1ccccc1Cl)N1CCN(c2ccccn2)CC1` the value was 100% (inactive); for `Cc1ccc(C(C)(C)C)c(OCCCCN2CCCC2)c1`, 95.5% (inactive); for `COc1ccccc1N1CCN(C(=O)c2cc3c(-c4ccc(Cl)cc4)nn(C)c3s2)CC1`, 146% (active). The same measure for `Cc1ccc(NC(=O)CN2CCc3ccccc3C2)cc1`: 99.5% (inactive). For `CCC1C(=O)c2ccccc2N(C)C1=O` (stereo unspecified) the value was 110% (inactive); for `N#CCSc1nn(-c2ccc(F)cc2)c(=S)s1`, 103% (inactive); for `Cc1sc2nc(CC(N)=O)[nH]c(=O)c2c1-c1ccccc1`, 96.5% (inactive). Consider `O=C(O)CCCCc1nc2ccccc2s1`, for which the activation (% of control) was 94.9% (inactive).

For the molecule `COc1cccc(-n2cc3c(c2-c2ccccc2)c(=O)n(C)c(=O)n3C)c1`, the activation (% of control) is 110% (inactive). The same measure for `Cc1nc2ccccc2cc1OCc1ccc(F)cc1`: 44.1% (inactive); for `CCS(=O)(=O)N1CCC(C(=O)N2CCN(c3ccccc3)CC2)CC1`: 103% (inactive). For `NS(=O)(=O)c1cccc(NC(=O)CN2CCCc3ccccc32)c1` the value was 106% (inactive); for `COc1cc(C(=O)Nc2nccs2)cc(OC)c1OC`, 81% (inactive). The same measure for `Cc1ccc2c(c1)c1ncn(CCC3=CCCCC3)c(=O)c1n2C`: 104% (inactive); for `CCOc1cc(C(=O)N2CCc3cc(OC)c(OC)cc3C2)ccc1OC(F)F`: 133% (active); for `COc1ccc(/C=C(\NC(=O)c2ccc(OC)c(OC)c2)C(=O)NCCc2c[nH]c3ccccc23)cc1`: 112% (inactive). In the case of `COc1ccc(CCn2c(=N)c(C(=O)NCc3ccco3)cc3c(=O)n4cccc(C)c4nc32)cc1`, the activation (% of control) is 94.5% (inactive).

For `Fc1ccc(-c2nnc(CSc3nnc(-c4ccc5c(c4)OCO5)o3)o2)cc1`, the activation (% of control) was 102% (inactive). On to `O=C(CSc1ccccc1F)NC1CCS(=O)(=O)C1` (stereo unspecified), for which the activation (% of control) is 95.7% (inactive). Take `Cn1nc(C(F)(F)F)c2cc(C(=O)N3CCOCC3)sc21`: the activation (% of control) is 105% (inactive). For `CCN(CC)CCn1c(/N=C/c2cc(Br)ccc2O)nc2ccccc21` the value was 133% (active). For `COc1cccc2c1CCC(NC(C)=O)C2=O` (stereo unspecified) the value was 104% (inactive). Regarding `O=C1CCCN1CCCNc1ncnc2c1[nH]c1ccccc12`, the activation (% of control) is 151% (active). Regarding `COc1cc(/C=N/Nc2ccc(C)cc2)cc(Br)c1O`, the activation (% of control) was 115% (inactive). With `CN1CCN(c2ccc([N+](=O)[O-])c(Sc3nc4ccccc4[nH]3)c2)CC1`, the activation (% of control) is 137% (active). For `c1ccc2[nH]c(-c3nc4ccccc4[nH]3)nc2c1` the value was 63.1% (inactive). For `C=CCn1c(C)cc(C2=NNC(=NCC)SC2)c1C` the value was 8.94% (inactive). As to `O=C(C1=C(O)C(=O)N(c2ncccn2)C1c1cccs1)c1ccco1` (stereo unspecified), the activation (% of control) was 134% (active). The same measure for `O=C(CC1SCCNC1=O)Nc1ccc(Cl)cc1` (stereo unspecified): 105% (inactive); for `CCN1CCC(=NNC(=O)c2ccc(C)c([N+](=O)[O-])c2)CC1`: 107% (inactive); for `Cc1nn(Cc2ccc(Cl)c(Cl)c2)c(C)c1NC(=O)c1cc(C2CC2)on1`: 92.8% (inactive). On to `COc1cccc(NC(=S)NCc2ccccn2)c1`, for which the activation (% of control) was 106% (inactive). The same measure for `CCC(CC)NC(=O)CSc1nnc(-c2c[nH]c3ccccc23)o1`: 90.9% (inactive); for `COc1ccc(C2C(C(C)=O)=C(O)C(=O)N2c2nccs2)cc1` (stereo unspecified): 134% (active); for `Cn1nnnc1NCc1ccc(Cl)c(Cl)c1`: 101% (inactive).

As for `CN(C)c1ccc(C=C2C(=O)OC3(CCCC3)OC2=O)cc1`, the activation (% of control) was 103% (inactive). For `CCN(CC)P(=O)(Nc1ccc(SC(F)F)cc1)c1ccc(N(C)C)cc1NC(=O)c1ccco1` (stereo unspecified) the value was 131% (inactive); for `c1ccc(-c2cn3c(n2)CCc2ccc4cccnc4c2-3)cc1`, 157% (active).

Turning to `CCC1CCCCN1C(=S)Nc1ccc(SC(F)F)cc1` (stereo unspecified), the activation (% of control) is 94.3% (inactive).

In the case of `COc1ccc(NS(=O)(=O)c2ccc(O)c(C(=O)OCC(=O)NC3CCCCC3)c2)cc1`, the activation (% of control) was 102% (inactive).

Consider `Cn1c(=NC(=O)c2cnccn2)sc2ccccc21`, for which the activation (% of control) was 83.8% (inactive).

Values taken from PubChem BioAssay AID871 (The Scripps Research Institute Molecular Screening Center, 2007).
